Reference: paper PMC3966939 (Stroke; a journal of cerebral circulation, 2014)

Tests used:
[1] = tested on: rat model of embolic middle cerebral artery occlusion (MCAO); assay: Incidence of gross hemorrhage on H&E stained coronal sections; type: in vivo; conditions: treatment started 4h after MCAO; H&E sections 7 days after MCAO
Method in brief: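 In embolic-MCAO male Wistar rats, treatment began 1 or 4 h after occlusion. The peptide was given at 0.8 mg/kg/day (IA for 2 h, then SC pump for 3 days), with or without IV tPA 10 mg/kg at 4 h. Rats were killed at day 7. Seven H&E coronal sections per animal were scored for blood visible to the unaided eye, expressed as group percentage. Fisher exact test was applied.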

[2] = tested on: rat model of embolic middle cerebral artery occlusion (MCAO); assay: MRI measurement of ischemic lesion; type: in vivo; conditions: treatment started 4h after MCAO; MRI at 1, 72 and 144 h after MCAO; n=10/group
Method in brief: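 Rats received IV tPA (10 mg/kg) alone or tPA plus peptide, starting 4 h after embolic MCAO. Imaging was done on a 7 T scanner with T2-weighted and diffusion-weighted images at 1, 72 and 144 h. Ischemic area was taken from the T2 map using a threshold of two SD above the contralateral hemisphere. Groups were compared by one-way ANOVA.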

TGF-β1 = assay: Immunohistochemistry: TGF-β1 immunoreactive vessels; type: in vivo, rat; conditions: treatment 4h after MCAO, 24h; compared to the saline treatment
Method in brief: (§1)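 Embolic-MCAO male Wistar rats were treated 4 h after stroke onset with one of three regimens: IV tPA (10 mg/kg) alone, tPA plus peptide (0.8 mg/kg/day, IA then SC pump), or saline (n=4–6). Rats were killed 24 h after treatment began. Frozen 8 μm coronal sections (bregma −0.4 to −1.4 mm) were immunostained, and immunoreactive vessels in ischemic brain were counted. One-way ANOVA with Hochberg adjustment was used.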

p-Smad2/3 = assay: Immunohistochemistry: p-Smads2/3 immunoreactive vessels; type: in vivo, rat; conditions: treatment 4h after MCAO, 24h; compared to the saline treatment
Method in brief: as §1

PAI-1 = assay: Immunohistochemistry: PAI-1 immunoreactive vessels; type: in vivo, rat; conditions: treatment 4h after MCAO, 24h; double immunostaining
Method in brief: as §1

NF-κB (p65) = assay: Immunohistochemistry: p65 immunoreactive vessels; type: in vivo, rat; conditions: treatment 4h after MCAO, 24h; ipsilateral hemisphere
Method in brief: as §1

## tissue plasminogen activator [tPA]
[1]
  incidence of gross hemorrhage: 38%
[2]
  ischemic lesion by MRI (T2): increased over 144h
TGF-β1
  density of TGF-β1 immunoreactive vessels: failed to reduce the densities
p-Smad2/3
  density of p-Smads2/3 immunoreactive vessels: failed to reduce the densities
PAI-1
  PAI-1 immunoreactive vessel density: further increased
NF-κB (p65)
  p65 immunoreactive vessels: augmented
